Screens from PubChem BioAssay.
The list is not random: actives were taken first. Their share in the collection is about 3.8%.
NPY-Y1 antag = blocks the human neuropeptide Y Y1 receptor | P25929 | HEK293-CNG Y1 cells, membrane potential fluorescence; NPY at EC95, then isoproterenol | inhibition, % at 3.6 µM | actives 1% (n = 200,000);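 active means inhibition above the campaign mean inhibition of all tested compounds plus 3 SD, cut at about 20% in these data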
Target sequence (P25929 whole entry, looked up): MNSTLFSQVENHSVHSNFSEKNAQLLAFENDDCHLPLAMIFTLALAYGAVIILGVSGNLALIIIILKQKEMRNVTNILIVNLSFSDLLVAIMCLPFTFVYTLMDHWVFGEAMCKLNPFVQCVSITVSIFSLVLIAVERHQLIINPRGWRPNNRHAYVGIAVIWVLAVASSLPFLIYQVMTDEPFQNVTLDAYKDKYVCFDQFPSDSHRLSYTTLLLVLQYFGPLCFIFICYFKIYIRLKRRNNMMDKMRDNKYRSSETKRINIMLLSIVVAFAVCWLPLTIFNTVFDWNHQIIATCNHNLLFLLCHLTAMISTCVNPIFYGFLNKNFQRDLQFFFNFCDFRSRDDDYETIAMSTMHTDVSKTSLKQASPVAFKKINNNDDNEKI
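Assay system: HEK293 Y1/CNG channel cell line; Doses: single compound dose of 3.6 µM, 0.4% DMSO; Timing: dye 3 h, compound 60 min room temperature, stimulation 45 min; Technique: Membrane-potential fluorescent dye readout; Measure: % inhibition of NPY effect.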
NPY-Y2 PAM-ag = potentiates or activates human NPY-Y2 receptor; cells expressing NPY-Y2, potentiator/agonist read-out; actives 0.45% (n = 220,000); P49146; activation, % at 3.6 µM; in the data active means activation above about 27%;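 further: cells stimulated with NPY near EC25 plus isoproterenol at EC100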
Target sequence (P49146 whole entry, looked up): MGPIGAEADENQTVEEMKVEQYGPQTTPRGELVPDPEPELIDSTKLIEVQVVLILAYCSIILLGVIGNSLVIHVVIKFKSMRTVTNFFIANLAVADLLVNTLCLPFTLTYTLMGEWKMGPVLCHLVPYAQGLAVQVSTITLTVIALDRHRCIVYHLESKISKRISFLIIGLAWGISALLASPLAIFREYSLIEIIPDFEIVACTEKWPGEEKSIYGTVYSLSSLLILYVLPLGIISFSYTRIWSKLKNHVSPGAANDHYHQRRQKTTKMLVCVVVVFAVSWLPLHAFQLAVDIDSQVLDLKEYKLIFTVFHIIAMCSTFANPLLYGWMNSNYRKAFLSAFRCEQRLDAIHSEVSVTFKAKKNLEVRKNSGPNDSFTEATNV
INS promoter inh = TRM-6 insulin promoter activity inhibition; TRM-6 cells, insulin promoter-eGFP reporter, imaging; reporter expression induced with tamoxifen; inhibition, % at 2 µM; actives 0.9% (n = 130,000);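 active means inhibition above the mean plus 3 SD, with well images judged a real hit on visual review, cut at about 60% in these data, passing the limit was not always enough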
NPY1 pot ag = human NPY-Y1 potentiation or agonism, primary screen; NPY-Y1 expressing cells, potentiator/agonist activation; P25929; actives 0.37% (n = 220,000); activation, % at 3.6 µM; AID 1304; in the data active means activation above about 33%, passing the limit was not always enough;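 further: cells stimulated with NPY at EC10 then isoproterenol at EC100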
NPY Y2 blocker = blocks the human neuropeptide Y Y2 receptor; AID 793; NPY-Y2 expressing cells, antagonist mode; P49146; inhibition, % at 2.7 µM; actives 0.99% (n = 140,000); in the data active means inhibition above about 17%
RAM inhibit = inhibitors of the yeast RAM network | actives 1.8% (n = 190,000) | AID 868 | S. cerevisiae dse1pr::URA3 reporter, 5-FOA growth OD615, 2 d; analog-sensitive cbk1-as2 kinase mutant strain | inhibition, % at 50 µM;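 active means inhibition above a set limit, 3 SD over mean compound inhibition, cut at about 8.4% in these data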;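 further: inhibition rescues growth on 5-FOA so higher OD means more RAM inhibition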
Large screens that a line does not name were inactive.

O=C(c1ccc(C(F)(F)F)cc1)N1CCC(=O)N(C(COCc2ccc(C(F)(F)F)cc2)Cc2ccccc2)CC1 (centres undefined)	none
O=C(O)c1ccccc1SCC(=O)N1c2ccccc2Sc2ccccc21	RAM inhibit 11
CCOC(=O)c1cc(CC)sc1NC(=O)c1cc(OCC)c(OCC)c(OCC)c1	RAM inhibit 10
CCCCOC(=O)c1ccc(NC(C)=O)cc1	none (no result: INS promoter inh)
O=C(N/C(=C/c1cccc(Br)c1)c1nc(=S)[nH][nH]1)c1ccccc1	NPY-Y2 PAM-ag 25, NPY1 pot ag 51
COc1ccccc1NC(=O)Cn1cncc1-c1ccc([N+](=O)[O-])cc1	none (no result: INS promoter inh)
CCOC(=O)Nc1ccc2c(c1)N(C(=O)CCN1CCN(CCO)CC1)c1ccccc1S2	INS promoter inh 89 (no result: RAM inhibit)
COc1cccc(Nc2nc3ccccc3nc2NS(=O)(=O)c2cccs2)c1	NPY-Y2 PAM-ag 43, NPY1 pot ag 78
CCC(C)(NC(=O)CNC(C)=O)C(=O)NC1CCCCC1 (centres undefined)	INS promoter inh 69
CC1=CC2=NC(=O)/C(=C\c3cccn3CCOc3cccc(C)c3)C(=N)N2O1	RAM inhibit 9.3
CCCCOc1ccc(CCC(=O)N/N=C/c2ccco2)cc1	none (no result: NPY-Y1 antag, INS promoter inh, NPY Y2 blocker, RAM inhibit)
C=CCc1c(C)nn(CC(=O)O)c1-c1ccccc1	none
CCC(Sc1nc2c(cnn2-c2ccc(Cl)cc2)c(=O)[nH]1)C(=O)OC (centres undefined)	INS promoter inh 80.0
COc1ccc(C2=NOC(C(=O)Nc3ccc(C)cc3)C2)cc1OC (centres undefined)	RAM inhibit 9.2 (no result: INS promoter inh)
Cc1cc(-c2ccccc2)nn1-c1nc2c(c(=O)[nH]c(=O)n2C)n1C	none
COC(=O)/C(=N/Nc1ccccc1C)Sc1nnc(C(O)c2ccccc2)n1-c1ccccc1 (centres undefined)	RAM inhibit 8.8 (no result: INS promoter inh)
S=C1NC2(CCCCC2)Nc2ccccc21	none (no result: INS promoter inh, NPY Y2 blocker)
C[C@H](NC(=O)c1nc[nH]c1C(=O)N[C@@H](Cc1ccccc1)C(=O)OCc1ccccc1)c1ccccc1	RAM inhibit 8.6 (no result: INS promoter inh, NPY Y2 blocker)
CC12CN(C(=O)c3ccc([N+](=O)[O-])cc3)CC(C)(CN(C(=O)c3ccc([N+](=O)[O-])cc3)C1)C2=O	none (no result: NPY-Y1 antag, INS promoter inh, NPY Y2 blocker, RAM inhibit)
COc1ccc(CCN2C(=O)c3[nH]nc(-c4ccccc4O)c3C2c2ccccc2)cc1OC (centres undefined)	RAM inhibit 11
N#CCc1nn(-c2ccccc2)c(N)c1C#N	none
CCOc1ccc(/C=N/OCC(=O)NC(c2ccccc2)c2ccccc2)cc1	RAM inhibit 10.5
c1ccc(-c2ncnc3nc4n(c23)CCC4)cc1	none
COc1ccc(CNC(=O)C(c2ccco2)N(Cc2cccs2)C(=O)Cc2cccs2)cc1 (centres undefined)	none
COc1cccc(C2(O)CCN(CC(=O)NCC3CC3)CC2)c1	none (no result: NPY Y2 blocker)
CC(C)(C)c1nc(SCC(=O)NCc2ccco2)c2ccccc2n1	none
COc1ccc(Nc2nc3ccccc3nc2NS(=O)(=O)c2cccs2)c(OC)c1	none (no result: NPY-Y1 antag, INS promoter inh, NPY Y2 blocker, RAM inhibit)
CC(C)Nc1nc(NC(C)C)nc(N(C)C(N)=O)n1	INS promoter inh 73
O=[N+]([O-])c1cccc(/C=N\N=C2c3ccccc3-c3ccccc32)c1O	RAM inhibit 9.9
COC(=O)c1ccc(N2CCCCC2)c(NS(=O)(=O)c2ccc(C)cc2)c1	RAM inhibit 11
C/C=C/CSc1nc2c(c(=O)[nH]c(=O)n2C)n1CCC	INS promoter inh 81.8
O=C(NNC(=O)c1cc2cc(OC(F)(F)F)ccc2[nH]1)c1ccc(Cl)cc1	none (no result: NPY-Y1 antag, INS promoter inh, NPY Y2 blocker, RAM inhibit)
O=C(Cn1c(=O)oc2ccccc21)NC(=O)NCc1ccccc1	none
S=C(NCc1ccccn1)Nc1ccc(Br)cc1Cl	none (no result: NPY Y2 blocker)
Cn1c(SCC(=O)O)nnc1-c1cccc(NC(=O)c2cccc3ccccc23)c1	none (no result: NPY-Y1 antag, INS promoter inh, NPY Y2 blocker, RAM inhibit)
O=C1c2ccccc2C(=O)N1CCCCN(C(=O)c1ccc([N+](=O)[O-])cc1)c1ccc(Cl)cc1	NPY-Y2 PAM-ag 95, NPY1 pot ag 67
O=C(NCCCO)/C(=C/c1ccc(-c2cccc([N+](=O)[O-])c2)o1)NC(=O)c1ccccc1	RAM inhibit 8.5 (no result: NPY Y2 blocker)
Cc1cc(/C=C2/C(=O)NN(c3ccccc3)C2=O)c(C)n1-c1ccc(O)cc1	RAM inhibit 9.9
COc1cccc2sc(N(CCN(C)C)C(=O)/C=C/c3cccs3)nc12	NPY-Y2 PAM-ag 100, NPY1 pot ag 98 (no result: NPY Y2 blocker)
Cc1ccc(SCc2c(C#N)c3ccccc3n2C)cc1	RAM inhibit 8.7
CCCC(=O)Oc1ccc(N(C(=O)CCC)S(=O)(=O)c2cccc([N+](=O)[O-])c2)cc1	none
Brc1cc2c(cc1Br)OCCOCCOCCOCCO2	none (no result: NPY Y2 blocker)
O=C(COc1ccc(Br)cc1Cl)NC(=O)NCc1ccccc1	RAM inhibit 8.8
COC(=O)c1ccccc1NC(=O)CSc1ncn[nH]1	none (no result: NPY-Y1 antag, INS promoter inh, NPY Y2 blocker, RAM inhibit)
Cc1cccc(C(=O)Nc2cc(OCc3cccc(F)c3)c(Cl)cc2Cl)c1	RAM inhibit 9.4
Cc1ccc(/C=C/c2nnc(-c3cccc(C)c3)o2)cc1	none (no result: INS promoter inh)
Cc1ccc(C2CC(c3cccs3)n3nc(N)nc3N2)cc1 (centres undefined)	NPY-Y1 antag 22.3
CCCCN(CCCC)C(=O)C[n+]1cccc(/C=N/O)c1	INS promoter inh 70.6 (no result: NPY Y2 blocker)
Cc1ccc(C(=O)N2CCSCC2)cc1	none
Clc1ccc2nc(N3CCCCC3)[nH]c2c1	INS promoter inh 87
COC(=O)c1cc(NC(=O)CC2SC(=Nc3ccccc3)N(CCc3c[nH]c4ccccc34)C2=O)cc(C(=O)OC)c1 (centres undefined)	NPY-Y2 PAM-ag 35, NPY1 pot ag 47 (no result: INS promoter inh)
O=C(NCc1ccccc1Cl)C1CCN(C(=O)c2sccc2-n2cccc2)CC1	INS promoter inh inconclusive, RAM inhibit 8.9
CCOC(=O)c1c(NC(=O)CCC(=O)N(CC)CC)sc2c1CC(C)(C)OC2	none (no result: NPY-Y1 antag, INS promoter inh, NPY Y2 blocker, RAM inhibit)
CCS(=O)(=O)Nc1ccc(C2=NN(C(=O)c3ccco3)C(c3cccc(F)c3)C2)cc1 (centres undefined)	NPY-Y2 PAM-ag 35 (no result: INS promoter inh, NPY Y2 blocker)
O=C(NCCN1C(=O)S/C(=C/c2cccnc2)C1=O)C1CC(=O)N(Cc2ccccc2)C1 (centres undefined)	none (no result: NPY Y2 blocker)
Brc1ccc(-c2cn3ccccc3n2)s1	INS promoter inh 85.7
CCOC(=O)N1CCN(C(=O)CSc2ccc(-c3ccncc3)nn2)CC1	INS promoter inh 75 (no result: NPY Y2 blocker)
COc1ccc(C)cc1NC(=O)CC(O)(C(F)(F)F)C(F)(F)F	none (no result: INS promoter inh)
